The text below walks through data of ChEMBL document CHEMBL3864141, “Cyclic non-opioid dynorphin A analogues for the bradykinin receptors” (Bioorg Med Chem Lett, 2016).

Data set [1] can be described thus: Displacement of [3H]BK from bradykinin receptor in rat brain membranes at pH 6.8 after 2 hrs by liquid scintillation counting method. Format: cell membranes, Membrane. The method, boiled down:
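Competitive binding of [3H]BK to rat brain membranes at pH 6.8. Non-specific binding was defined with 10 μM kallidin. IC50 values were obtained by nonlinear least-squares regression of data from at least two independent experiments run in duplicate, and were also reported as logarithmic values.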
(Displacement assays read how much labelled ligand stays bound in the presence of the test substance.)

A short description of data set [2]: Displacement of [3H]DALKD from bradykinin receptor in rat brain membranes at pH 6.8 after 2 hrs by liquid scintillation counting method. The data set is classed as cell membranes, Membrane.
Data set [3] in a line: Half life in rat plasma by RP-HPLC method. Format: ADME, cell-free. Summed up:
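Peptide incubated in rat plasma at 37 °C and sampled at 1, 2, 4 and 8 h. Quenched samples were analysed by RP-HPLC. Half-life was calculated as t1/2 = 0.693/b, where b is the slope of the linear fit.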

Positions of bridges follow the written chain, without caps; N, C: chain ends. Non-standard residues stand in square brackets, D forms with d. Residues, ends and D or L forms follow the SMILES beside them. Nle = CCCC[C@H](N)C(=O)O

Broadly, the IC50 is the point on the concentration scale where inhibition reaches its midpoint. Low readings indicate greater potency in that assay, high ones weaker potency in that assay. Usually pIC50 stands for −log10 of the IC50, conventionally taken in molar units. A high value points to a small IC50. In data set [1], `CC[C@H](C)[C@@H]1NC(=O)[C@H](CCCNC(=N)N)NC(=O)[C@H](CC(C)C)NC(=O)CC[C@@H](C(=O)N[C@@H](CCCCN)C(=O)O)NC(=O)[C@H](CCCNC(=N)N)NC1=O` (LRIREK-OH; lactam N-5) returned an IC50 of 1510 nM and a pIC50 of 5.82.
In data set [2], `CCCC[C@H](NC(=O)[C@H](CCCCN)NC(=O)[C@@H]1CCCN1C(=O)[C@H](CCCCN)NC(=O)[C@@H](N)CCCC)C(=O)N[C@@H](CCCCN)C(=O)O` (H-[Nle]KPK[Nle]K-OH) displayed an IC50 of 78 nM and a pIC50 of 7.11.
For `CC[C@H](C)[C@@H]1NC(=O)[C@H](CCCNC(=N)N)NC(=O)[C@H](CC(C)C)NC(=O)[C@H](CCCCN)NC(=O)CC[C@@H](C(=O)N[C@@H](CCCCN)C(=O)O)NC(=O)[C@H](CCCNC(=N)N)NC1=O` (KLRIREK-OH; lactam N-6), in data set [1], the IC50 was determined as 302 nM and the pIC50 came out at 6.52.
Usually half-life stands for the time needed for the level to fall by half in the phase considered. A high value points to slow decline. On to `CC[C@H](C)[C@@H]1NC(=O)[C@H](CCCNC(=N)N)NC(=O)[C@H](CC(C)C)NC(=O)[C@H](Cc2ccccc2)NC(=O)CC[C@@H](C(=O)N[C@@H](CCCCN)C(=O)O)NC(=O)[C@H](CCCNC(=N)N)NC1=O` (FLRIREK-OH; lactam N-6), for which, in data set [3], the half-life was 5.5 h. In data set [1], this compound displayed an IC50 of 191 nM and a negative logarithm of the IC50 (pIC50) of 6.72.
